Assay results as given in ChEMBL document CHEMBL1136924 (J Med Chem, 2009).
Active and inactive are the calls of the source.

What was measured:
[1] = Plasma concentration in CD1 albino mouse at 20 mg/kg, ip after 15 mins; format: ADME, organism-based; parameters: dose 20 mg/kg, route intraperitoneal
Method in brief: (§1)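 Male CD1 mice (25-30 g) given ip 5 or 20 mg/kg, killed at set times; trunk blood plasma and brain collected. Solid-phase C18 extraction with internal standard, HPLC-UV at 240 nm. Quantification limits about 0.25 nmol/mL plasma, 0.5 nmol/g brain. Three mice per point. Half-life 0.693/β; clearance dose·F/AUC.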

[2] = molecular target: T1, 5-hydroxytryptamine receptor 1A (Rattus norvegicus, UniProt P19327); assay: Displacement of [3H]8-OHDPAT from 5HT1A receptor in rat hippocampus; format: tissue-based
T1 sequence (P19327 whole entry): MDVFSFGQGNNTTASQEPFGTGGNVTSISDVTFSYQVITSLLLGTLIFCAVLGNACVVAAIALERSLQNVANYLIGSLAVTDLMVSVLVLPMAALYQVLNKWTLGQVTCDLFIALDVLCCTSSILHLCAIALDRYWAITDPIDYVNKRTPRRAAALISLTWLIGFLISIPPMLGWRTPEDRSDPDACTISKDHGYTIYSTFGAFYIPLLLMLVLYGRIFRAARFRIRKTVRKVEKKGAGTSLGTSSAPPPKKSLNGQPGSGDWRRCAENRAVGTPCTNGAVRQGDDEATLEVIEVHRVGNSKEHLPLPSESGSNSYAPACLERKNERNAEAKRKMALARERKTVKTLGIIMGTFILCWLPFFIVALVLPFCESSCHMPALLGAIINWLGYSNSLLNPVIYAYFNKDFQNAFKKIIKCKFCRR

[3] = molecular target: T2, 5-hydroxytryptamine receptor 3A (Cavia porcellus) (UniProt O70212); assay: Agonist activity at 5HT3 receptor in spontaneously beating guinea pig right atrium assessed as positive chronotropic potency; format: functional, tissue-based; details: Cardiac atrium
T2 sequence (whole entry): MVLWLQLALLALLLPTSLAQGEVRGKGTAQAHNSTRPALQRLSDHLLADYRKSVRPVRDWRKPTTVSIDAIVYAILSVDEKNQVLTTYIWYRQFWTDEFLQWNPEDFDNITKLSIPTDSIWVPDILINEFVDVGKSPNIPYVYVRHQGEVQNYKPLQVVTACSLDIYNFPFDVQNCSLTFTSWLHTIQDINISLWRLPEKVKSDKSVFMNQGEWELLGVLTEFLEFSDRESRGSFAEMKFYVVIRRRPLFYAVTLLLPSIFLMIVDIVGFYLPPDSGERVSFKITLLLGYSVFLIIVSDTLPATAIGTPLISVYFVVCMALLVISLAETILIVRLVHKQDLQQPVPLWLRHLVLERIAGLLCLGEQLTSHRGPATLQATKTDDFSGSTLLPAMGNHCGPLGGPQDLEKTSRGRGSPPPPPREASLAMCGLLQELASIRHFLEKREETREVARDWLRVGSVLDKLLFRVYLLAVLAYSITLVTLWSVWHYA
Method in brief: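 Isolated guinea pig atria in PSS (Tyrode) with ketanserin 1 µM, 95% O2-5% CO2, pH 7.4, 35 °C. Right atrium beating spontaneously (rate); left atrium paced 1 Hz, 0.6-0.8 ms pulses near 50% threshold (force). Isometric recording after 45-60 min stabilization.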

[4] = Apparent volume of distribution with respect to the bioavailability in CD1 albino mouse plasma at 20 mg/kg, ip; format: ADME, organism-based; details: read-out: Vc/F; method in brief: as §1
[5] = molecular target: T3, 5-hydroxytryptamine receptor 3A (Rattus norvegicus, UniProt P35563); assay: Displacement of [3H]LY278584 from 5HT3 receptor in rat cortical homogenate
T3 sequence (P35563 whole entry): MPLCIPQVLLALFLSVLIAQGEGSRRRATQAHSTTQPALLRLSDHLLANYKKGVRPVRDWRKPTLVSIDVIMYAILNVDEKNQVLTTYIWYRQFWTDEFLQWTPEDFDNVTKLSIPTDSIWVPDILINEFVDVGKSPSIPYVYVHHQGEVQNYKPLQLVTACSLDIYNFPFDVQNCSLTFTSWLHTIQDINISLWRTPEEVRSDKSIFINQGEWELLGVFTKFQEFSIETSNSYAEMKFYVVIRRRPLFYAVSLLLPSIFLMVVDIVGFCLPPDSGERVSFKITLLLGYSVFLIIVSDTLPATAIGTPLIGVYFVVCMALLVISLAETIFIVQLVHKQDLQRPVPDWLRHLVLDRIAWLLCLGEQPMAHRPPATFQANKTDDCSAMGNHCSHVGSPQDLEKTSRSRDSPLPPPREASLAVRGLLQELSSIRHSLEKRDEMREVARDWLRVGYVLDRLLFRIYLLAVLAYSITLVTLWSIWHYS

[6] = molecular target: T2, 5-hydroxytryptamine receptor 3A (Cavia porcellus); assay: Agonist activity at 5HT3 receptor in voltage-stimulated guinea pig left atrium assessed as positive inotropic potency at 100 uM; format: functional, tissue-based; details: Cardiac atrium
Method in brief: (§2)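 Guinea pig left and right atria were hung in a 15 mL bath of PSS (pH 7.4, 95% O2-5% CO2, 35 °C) with ketanserin 1 µM. The right atrium beat spontaneously; the left was paced at 1 Hz. Cumulative doses (0.1-100 µM; DMSO ≤0.3%) were added after 45-60 min stabilization. Rate or isometric force was recorded. EC50 came from Probit analysis, n≥4. Intrinsic activity was taken relative to 5-HT.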

Rattus norvegicus [7] = assay: Activity at 5HT3 receptor in urethane-anesthetized Sprague-Dawley rat assessed as effect on heart rate at 100 ug/kg, iv measured after 5 to 30 mins post-treatment by von Bezold-Jarisch reflex test relative to 40 ug/kg, iv 1-phenylbiguanide; format: functional, organism-based
[8] = Clearance in CD1 albino mouse plasma at 20 mg/kg, ip; format: ADME, organism-based; parameters: dose 20 mg/kg, route intraperitoneal; method in brief: as §1
[9] = molecular target: 5-hydroxytryptamine receptor 4 (Cavia porcellus, UniProt O70528); assay: Displacement of [3H]GR-113808 from 5HT4 receptor in guinea pig striatum
[10] = Plasma concentration in CD1 albino mouse at 5 mg/kg, ip after 15 mins; format: ADME, organism-based; parameters: dose 5 mg/kg, route intraperitoneal; method in brief: as §1
[11] = molecular target: T4, 5-hydroxytryptamine receptor 3A (Cavia porcellus, UniProt O70212); assay: Antagonist activity at 5HT3 receptor in spontaneously beating guinea pig right atrium assessed as inhibition of serotonin-induced maximum response by noncompetitive binding assay; format: tissue-based, Cardiac atrium
T4 sequence (O70212 whole entry): T2 sequence (whole entry)
Method in brief: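 Spontaneously beating guinea pig right atrium; 5-HT concentration-response curves (0.001-1.0 µM) before and after 30 min antagonist exposure at three concentrations. IC50 is inhibition of 50% of maximal 5-HT response, Probit analysis, n = 4-6.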

Rattus norvegicus [12] = assay: Agonist activity at 5HT3 receptor in urethane-anesthetized Sprague-Dawley rat assessed as induction of bradycardia at 50 ug/kg, iv measured after 5 to 30 mins post-treatment by von Bezold-Jarisch reflex test relative to 40 ug/kg, iv 1-phenylbiguanide; format: functional
Rattus norvegicus [13] = assay: Antagonist activity at 5HT3 receptor in urethane-anesthetized Sprague-Dawley rat assessed as half-blockade of 1-phenylbiguanide-induced bradycardia at 30 ug/kg, iv administered 5 mins before 1-phenylbiguanide challenge measured after 5 to 30 mins post-treatment by von Bezold-Jarisch reflex test; format: functional, organism-based
[14] = molecular target: T2, 5-hydroxytryptamine receptor 3A (Cavia porcellus); assay: Agonist activity at 5HT3 receptor in spontaneously beating guinea pig right atrium assessed as positive chronotropic potency at 100 uM; format: functional, tissue-based; details: Cardiac atrium; method in brief: as §2
Rattus norvegicus [15] = assay: Partial agonist activity at 5HT3 receptor in iv dosed urethane-anesthetized Sprague-Dawley rat assessed as induction of bradycardia measured after 5 to 30 mins post-treatment by von Bezold-Jarisch reflex test; format: functional; details: read-out: ID50 (the source's name)

Sequence of 5-hydroxytryptamine receptor 4 (O70528 whole entry): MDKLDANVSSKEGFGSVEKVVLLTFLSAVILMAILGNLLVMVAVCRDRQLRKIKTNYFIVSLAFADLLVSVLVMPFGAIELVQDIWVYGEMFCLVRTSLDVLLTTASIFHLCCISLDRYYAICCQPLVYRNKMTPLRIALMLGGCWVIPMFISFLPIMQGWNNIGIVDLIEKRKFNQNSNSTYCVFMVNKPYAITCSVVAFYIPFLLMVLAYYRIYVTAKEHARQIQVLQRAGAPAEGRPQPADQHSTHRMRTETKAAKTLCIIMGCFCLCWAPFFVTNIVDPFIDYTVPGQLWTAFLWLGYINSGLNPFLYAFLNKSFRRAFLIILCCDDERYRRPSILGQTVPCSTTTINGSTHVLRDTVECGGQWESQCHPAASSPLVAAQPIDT

Structure (SMILES)	concentration at 0.25 h [1]	Ki [2]	pD2 [3]	Vd/F [4]	Ki [5]	pD2 [6]	Activity (Rattus norvegicus [7])	CL/F [8]	Ki [9]	concentration at 0.25 h [10]	IC50 [11]	Activity (Rattus norvegicus [12])	Activity (Rattus norvegicus [13])	pD2 [14]	ED50 (Rattus norvegicus [15])
N[C@@H](CN1CCN(c2nc3cc(F)ccc3n3cccc23)CC1)C(=O)O	12 µM	446 nM	5.98	6 L/kg	2.8 nM	inactive	inactive	90 mL/min/kg	> 10000 nM	2 µM	–	–	–	–	–
N/C(CN1CCN(c2nc3cc(F)ccc3n3cccc23)CC1)=N\O	–	> 10000 nM	–	–	0.8 nM	inactive	–	–	> 10000 nM	–	5750 nM	60%	Active	inactive	0.03 mg/kg
